This note sets out measurements from ChEMBL document CHEMBL4610039, “Design, synthesis and apoptosis-related antiproliferative activities of chelidonine derivatives” (Bioorg Med Chem Lett, 2020).

The subject of one assay is HCT-116. The experiment in a line: Antiproliferative activity against human HCT116 cells assessed as reduction in cell growth after 72 hrs by MTT assay. The assay is classed as functional, cell-based. To be noted: HCT-116, 72 h. Put shortly:
(§1)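 Human HepG2, MCF-7, HCT-116 and K562 tumour cells plus normal L-02 hepatocytes and PBMCs were exposed to compounds for 72 h and growth was read by MTT. 5-Fu served as positive control. IC50 is the concentration inhibiting 50% of cell growth, given as mean ± standard deviation of three independent experiments.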
On the technique in general: Tetrazolium dyes change colour on reduction, which living cells bring about.

The subject of a further assay is L02. Briefly: Antiproliferative activity against human L02 cells assessed as reduction in cell growth after 72 hrs by MTT assay. The assay is classed as functional, cell-based. To be noted: L02, 72 h. Put shortly:
as §1

The subject of another assay is K562. The experiment in a line: Antiproliferative activity against human K562 cells assessed as reduction in cell growth after 72 hrs by MTT assay. The format is functional, cell-based. To be noted: K562, 72 h. A digest of the protocol:
as §1

In the next assay the test system is MCF7. The experiment in a line: Antiproliferative activity against human MCF7 cells assessed as reduction in cell growth after 72 hrs by MTT assay. The assay is classed as functional, cell-based. To be noted: MCF7, 72 h. Put shortly: as §1
The test system of another assay is PBMC. Briefly: Cytotoxicity against human PBMC assessed as reduction in cell growth after 72 hrs by MTT assay. The assay is classed as cell-based. Put shortly:
as §1

In a further assay the test system is HepG2. Briefly: Antiproliferative activity against human HepG2 cells assessed as reduction in cell growth after 72 hrs by MTT assay. The format is functional, cell-based. To be noted: HepG2, 72 h. A digest of the protocol: as §1

pIC50: −log10 of the molar value. A value given as a limit tells only on which side of the number the result lay.

The term pIC50 denotes −log10 of the IC50, conventionally taken in molar units. Consider `CC(CNC(=O)CCCC(=O)O[C@H]1Cc2cc3c(cc2[C@@H]2[C@H]1c1ccc4c(c1CN2C)OCO4)OCO3)Oc1no[n+]([O-])c1S(=O)(=O)c1ccccc1` (stereo partly specified), for which the pIC50 in the assay with HCT-116 is 4.91; in the assay on L02, 4.63; with K562, 5.57; with MCF7, 5.31; with PBMC it was under 4.40; in the assay with HepG2, 5.12.
In the case of `CN1Cc2c(ccc3c2OCO3)[C@H]2[C@@H](OC(=O)CCCC(=O)NCCCOc3no[n+]([O-])c3S(=O)(=O)c3ccccc3)Cc3cc4c(cc3[C@H]21)OCO4`, the negative-log IC50 (pIC50) in the assay with HCT-116 is 5.14; with L02 it was 4.70; in the assay on K562, 5.50; in the assay on MCF7, 5.28; with PBMC, under 4.40; with HepG2 it was 4.97.
In the case of `CN1Cc2c(ccc3c2OCO3)[C@H]2[C@@H](OC(=O)CCCC(=O)NCCOc3no[n+]([O-])c3S(=O)(=O)c3ccccc3)Cc3cc4c(cc3[C@H]21)OCO4`, the pIC50 with HCT-116 is under 4.40; in the assay with L02, under 4.40; in the assay on K562, 4.92; with MCF7 it was 4.84; in the assay with PBMC it was under 4.40; with HepG2, 4.58.
`CN1Cc2c(ccc3c2OCO3)[C@H]2[C@@H](OC(=O)CCC(=O)OCCCOc3no[n+]([O-])c3S(=O)(=O)c3ccccc3)Cc3cc4c(cc3[C@H]21)OCO4`: the negative logarithm of the IC50 (pIC50) is 4.80 in the assay with HCT-116; 4.84 with L02; 5.51 in the assay on K562; 5.43 in the assay on MCF7; under 4.40 in the assay on PBMC; 4.98 in the assay on HepG2.
For the molecule `CN1Cc2c(ccc3c2OCO3)[C@H]2[C@@H](OC(=O)CCCC(=O)OCCCCOc3no[n+]([O-])c3S(=O)(=O)c3ccccc3)Cc3cc4c(cc3[C@H]21)OCO4`, the pIC50 with HCT-116 is 4.72; with L02 it was under 4.40; in the assay on K562, 5.21; in the assay with MCF7 it was 5.17; in the assay on PBMC it was under 4.40; with HepG2, 4.71.
For `CN1Cc2c(ccc3c2OCO3)[C@H]2[C@@H](OC(=O)CCC(=O)OCCCCCCOc3no[n+]([O-])c3S(=O)(=O)c3ccccc3)Cc3cc4c(cc3[C@H]21)OCO4`, the pIC50 with HCT-116 was 4.78; in the assay with L02, under 4.40; in the assay on K562, 5.12; with MCF7, 5.10; in the assay with PBMC, under 4.40; in the assay on HepG2, 5.02.
For `CN1Cc2c(ccc3c2OCO3)[C@H]2[C@@H](OC(=O)CCC(=O)OCC#CCOc3no[n+]([O-])c3S(=O)(=O)c3ccccc3)Cc3cc4c(cc3[C@H]21)OCO4`, the pIC50 with HCT-116 was 4.63; in the assay with L02 it was 4.55; with K562, 5.42; in the assay on MCF7, 5.27; in the assay with PBMC, under 4.40; with HepG2 it was 4.84.
In the case of `CN1Cc2c(ccc3c2OCO3)[C@H]2[C@@H](OC(=O)CCC(=O)NCCOc3no[n+]([O-])c3S(=O)(=O)c3ccccc3)Cc3cc4c(cc3[C@H]21)OCO4`, the pIC50 with HCT-116 was 4.94; in the assay with L02, 4.56; in the assay with K562, 5.50; with MCF7, 5.10; in the assay on PBMC, under 4.40; in the assay with HepG2 it was 4.94.
Take `CN1Cc2c(ccc3c2OCO3)[C@@H]2[C@H]1c1cc3c(cc1C[C@@H]2O)OCO3` [CHELIDONINE]: the pIC50 in the assay on HCT-116 was under 4.40; in the assay with L02 it was under 4.40; in the assay on K562, 4.75; in the assay with MCF7 it was under 4.40; in the assay with PBMC it was under 4.40; with HepG2 it was under 4.40.
With `CN1Cc2c(ccc3c2OCO3)[C@H]2[C@@H](OC(=O)CCC(=O)OCCCCOc3no[n+]([O-])c3S(=O)(=O)c3ccccc3)Cc3cc4c(cc3[C@H]21)OCO4`, the pIC50 in the assay with HCT-116 was 5.08; in the assay with L02, 4.71; in the assay with K562, 5.54; in the assay with MCF7, 5.32; with PBMC, under 4.40; in the assay with HepG2 it was 5.19.
As for `CC(CNC(=O)CCC(=O)O[C@H]1Cc2cc3c(cc2[C@@H]2[C@H]1c1ccc4c(c1CN2C)OCO4)OCO3)Oc1no[n+]([O-])c1S(=O)(=O)c1ccccc1` (stereo partly specified), the pIC50 is 4.78 in the assay with HCT-116; under 4.40 in the assay on L02; 5.16 in the assay on K562; 5.08 in the assay with MCF7; under 4.40 with PBMC; 4.71 with HepG2.
Turning to `CN1Cc2c(ccc3c2OCO3)[C@H]2[C@@H](OC(=O)CCC(=O)OCCOCCOc3no[n+]([O-])c3S(=O)(=O)c3ccccc3)Cc3cc4c(cc3[C@H]21)OCO4`, the pIC50 is 5.06 with HCT-116; 4.62 in the assay with L02; 5.34 in the assay with K562; 5.05 in the assay on MCF7; under 4.40 with PBMC; 5.06 with HepG2.
With `CN1Cc2c(ccc3c2OCO3)[C@H]2[C@@H](OC(=O)CCC(=O)NCCCOc3no[n+]([O-])c3S(=O)(=O)c3ccccc3)Cc3cc4c(cc3[C@H]21)OCO4`, the negative-log IC50 (pIC50) was 4.76 in the assay on HCT-116; 4.44 in the assay with L02; 5.01 in the assay on K562; 4.87 in the assay with MCF7; under 4.40 with PBMC; 4.77 in the assay on HepG2.
With `CN1Cc2c(ccc3c2OCO3)[C@H]2[C@@H](OC(=O)CCCC(=O)OCCOCCOc3no[n+]([O-])c3S(=O)(=O)c3ccccc3)Cc3cc4c(cc3[C@H]21)OCO4`, the pIC50 in the assay on HCT-116 was 5.07; in the assay on L02, 4.78; in the assay on K562 it was 5.59; in the assay with MCF7, 5.18; in the assay with PBMC, under 4.40; in the assay with HepG2, 5.18.
Take `O=c1[nH]cc(F)c(=O)[nH]1` [FLUOROURACIL]: the pIC50 is 5.16 with HCT-116; under 4.40 in the assay with L02; 5.40 in the assay on K562; 4.57 in the assay on MCF7; under 4.40 in the assay with PBMC; 4.49 in the assay on HepG2.
Regarding `CN1Cc2c(ccc3c2OCO3)[C@H]2[C@@H](OC(=O)CCCC(=O)OCCCCCCOc3no[n+]([O-])c3S(=O)(=O)c3ccccc3)Cc3cc4c(cc3[C@H]21)OCO4`, the pIC50 was under 4.40 in the assay on HCT-116; under 4.40 with L02; 5.02 in the assay on K562; 4.88 with MCF7; under 4.40 with PBMC; under 4.40 with HepG2.
